For 34 compounds, Activity, EC50 and Remaining PrP-Sc level results are on record in ChEMBL document CHEMBL1156119 (J Med Chem, 2009).

Data set [1] has as its system SMB. Briefly: Antiprion activity against Scrapie prion protein-mediated scrapie in mouse SMB cells by dot blot analysis. The class given is cell-based. In short, it runs like this:
(§1)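 SMB scrapie-infected mouse cells, non-neuronal, in medium 199 with 10% newborn calf and 5% fetal calf serum, seeded at 3 × 10⁴ cells/well and attached for 24 h. Compound DMSO stocks were diluted via HBSS into medium and applied for 5 days. Lysates of ~30-40 μg protein/well were dot-blotted, digested with proteinase K at 75 μg mL⁻¹ (1 h, 37 °C) and denatured in 1.8 M guanidine thiocyanate. Read-out was %PrP^Sc versus DMSO-only control, in triplicate.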

The subject of data set [2] is SMB. As to the kind of experiment: Antiprion activity against Scrapie prion protein-mediated scrapie in mouse SMB cells assessed as remaining PrP-Sc level at 1 uM after 5 days by Bradford assay relative to control. The class given is cell-based. Summed up: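 Compound DMSO stocks were diluted via HBSS into medium and applied for 5 days. Lysates of ~30-40 μg protein/well were dot-blotted, digested with proteinase K at 75 μg mL⁻¹ (1 h, 37 °C) and denatured in 1.8 M guanidine thiocyanate. Read-out was %PrP^Sc versus DMSO-only control, in triplicate.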

Data set [3] in a line: Antiprion activity against Scrapie prion protein-mediated scrapie in mouse SMB cells assessed as remaining PrP-Sc level after 5 days by Bradford assay. The class given is cell-based. The following applies: 120 h. In short, it runs like this: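 Same SMB dot-blot protocol with 5-day exposure. Compounds were rescreened over a range of concentrations to fit an EC₅₀ from dose-response curves. Each determination was run in triplicate, in at least two independent experiments. PrP^Sc was measured relative to an untreated DMSO-only control.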

Data set [4] deals with SMB. Briefly: Antiprion activity against Scrapie prion protein-mediated scrapie in mouse SMB cells assessed as remaining PrP-Sc level at 10 uM after 5 days by Bradford assay relative to control. The class given is cell-based. Summed up:
as §1

Data set [5] is described as follows: Cytotoxicity against mouse SMB cells at 20 uM after 5 days by MTT assay. The class given is cell-based. The conditions noted are these: 120 h. In short, it runs like this:
(§2)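 SMB cells were seeded at 3 × 10⁴ cells/well and attached for 24 h. Compound was added from DMSO stock diluted through HBSS into the medium, and cells were exposed for 5 days. Viability was read by MTT assay following the standard reagent protocol.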

The test system of data set [6] is SMB. Briefly: Antiprion activity against Scrapie prion protein-mediated scrapie in mouse SMB cells assessed as remaining PrP-Sc level at 24 uM after 5 days by Bradford assay relative to control. The data set is classed as cell-based.
Data set [7] can be described thus: Antiprion activity against Scrapie prion protein-mediated scrapie in RML mouse ScN2a cells assessed as reduction of PrP-Sc level after 6 days by immunoblotting. The data set is classed as cell-based. The following applies: 144 h.
For data set [8], the target named is Major prion protein (Mus musculus) (UniProt P04925). As to the kind of experiment: Binding affinity to mouse PrP up to 40 uM by surface plasmon resonance assay. (In general: In SPR one partner is held on a chip, and binding of the other changes the refractive index at the surface.)
Data set [9] concerns the target Major prion protein (Homo sapiens) (UniProt P04156). As to the kind of experiment: Binding affinity to human PrP up to 40 uM by surface plasmon resonance assay.
For data set [10], the system named is SMB. As to the kind of experiment: Antiprion activity against Scrapie prion protein-mediated scrapie in mouse SMB cells assessed as remaining PrP-Sc level at 20 uM after 5 days by Bradford assay relative to control. The data set is classed as cell-based. Summed up:
as §1

Data set [11] is described as follows: Antiprion activity against Scrapie prion protein-mediated scrapie in mouse ScNB cells assessed as PrP-res accumulation after 4 days by immunoblotting. The class given is cell-based. The following applies: 96 h.
A short description of data set [12]: Cytotoxicity against mouse SMB cells at 10 uM after 5 days by MTT assay. The class given is cell-based. The following applies: 120 h. In short, it runs like this: as §2
(In general: Formazan colour is commonly taken as a measure of viable cells.)

Calls of active or inactive are those of the source. No cut-off for these calls is given here.

In general, EC50 refers to the midpoint of the concentration-response curve.

Sequence of Major prion protein (Mus musculus) (P04925 whole entry): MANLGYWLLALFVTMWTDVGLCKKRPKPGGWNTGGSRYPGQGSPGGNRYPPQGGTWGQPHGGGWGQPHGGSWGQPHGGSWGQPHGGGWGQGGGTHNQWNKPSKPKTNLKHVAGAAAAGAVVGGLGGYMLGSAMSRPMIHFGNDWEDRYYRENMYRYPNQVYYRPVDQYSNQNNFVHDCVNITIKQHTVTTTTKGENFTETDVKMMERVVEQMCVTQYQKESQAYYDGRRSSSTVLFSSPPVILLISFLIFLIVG

`O=C(Nc1ccc(F)nc1)C(=O)c1c[nH]c2ccccc12`: the results for the Activity result with SMB [1] and in the data set on SMB [2] were “Dose-dependent effect” and 52.3%, respectively. Further, in data set [3], the EC50 turned out to be 1210 nM.

Regarding `COc1ccccc1NC(=O)C(=O)c1c[nH]c2ccccc12`, the Remaining PrP-Sc level in the data set on SMB [4] is 140%. Further, the Activity result in [5] is recorded as “Toxic”.

Turning to `Cn1cc(C(=O)C(=O)N2CCCCC2)c2ccccc21`, the Remaining PrP-Sc level in the data set on SMB [4] stood at 131%. For the same compound, the Activity result in data set [5] is listed as “Toxic”.

`O=C(NCc1ccc(Oc2ccccc2)cc1)C(=O)c1c[nH]c2ccccc12`: the Remaining PrP-Sc level with SMB [4] was 17.5%. Further, the EC50 in [3] was 1030 nM.

In the case of `CN(C(=O)C(=O)c1c[nH]c2ccccc12)c1ccccc1`, in the data set on SMB [6], the Activity was determined as 127%.

For the compound `CCN(CC)CCCC(C)Nc1c2ccc(Cl)cc2nc2ccc(OC)cc12` (stereo not drawn) [QUINACRINE], the EC50 was determined as 420 nM in [3] and 300 nM in [7].

`Cc1cccc(NC(=O)C(=O)c2c[nH]c3ccccc23)c1`: the Remaining PrP-Sc level with SMB [4] was determined as 21.7%. Besides, in data set [3], the EC50 is 6350 nM.

As to `O=C(Nc1ccccc1)C(=O)c1c[nH]c2ccccc12`, the Activity in the data set with SMB [2] was found to be 19.5%. Further, in data set [3], the EC50 was found to be 320 nM. Besides, the outcome in data set [8] and in [9] was inactive.

With `Cc1[nH]c2ccccc2c1C(=O)C(=O)Nc1cccc2c(O)cccc12`, the Activity result in data set [5] was “Toxic”.

Turning to `Cn1cc(C(=O)C(=O)Nc2cccc(C#N)c2)c2ccccc21`, the Remaining PrP-Sc level in the data set on SMB [10] came to 91.2%. The Activity result in [5] is “Toxic”.

As for `Cc1[nH]c2ccccc2c1C(=O)C(=O)NC1CCCCC1`, the Remaining PrP-Sc level in the data set on SMB [10] stood at 102%. Further, in [5], the Activity result is “Toxic”.

On to `O=C(Nc1cccc(Cl)c1)C(=O)c1c[nH]c2ccccc12`, for which the Remaining PrP-Sc level in the data set with SMB [4] came out at 40%. In addition, in [3], the EC50 came out at 1510 nM.

With `Cn1cc(C(=O)C(=O)Nc2cccc(Oc3ccccc3)c2)c2ccccc21`, the Remaining PrP-Sc level with SMB [4] is 169%. Besides, in data set [5], the Activity result is reported as “Toxic”.

As to `Cn1cc(C(=O)C(=O)Nc2ccc(O)cc2)c2ccccc21`, the Remaining PrP-Sc level in the data set on SMB [4] came to 47.3%. Further, the EC50 in data set [3] amounted to 3770 nM.

`O=C(Nc1cccc(F)c1)C(=O)c1c[nH]c2ccccc12`: the Activity in the data set on SMB [2] worked out at 27.1%. Further, in data set [3], the EC50 came out at 640 nM. In addition, the outcome in [8] and in data set [9] was inactive.

On to `CCc1cccc(NC(=O)C(=O)c2c[nH]c3ccccc23)c1`, for which the Remaining PrP-Sc level with SMB [4] amounted to 37.9%. In [3], the EC50 was 12100 nM.

In the case of `O=C(Nc1ccc(N2CCOCC2)cc1)C(=O)c1c[nH]c2ccccc12`, the Activity result in the data set on SMB [1] was “Dose-dependent effect”; with SMB [2], 4.6%. In addition, the EC50 in data set [3] came out at 9 nM.

Consider `Cc1[nH]c2ccccc2c1C(=O)C(=O)NCc1ccco1`, for which, in the data set on SMB [10], the Remaining PrP-Sc level worked out at 83%. Also, the Activity result in [5] was “Toxic”.

`O=C(Nc1ccc(O)cc1)C(=O)c1c[nH]c2ccccc12`: the Activity in the data set with SMB [2] came out at 17.8%. For the same compound, in [3], the EC50 is 240 nM. For the same compound, the result in [8] and in data set [9] was inactive.

For `O=C(Nc1cnc2ccccc2c1)C(=O)c1c[nH]c2ccccc12`, the Activity with SMB [2] came to 41.3%. Moreover, the EC50 in data set [3] came out at 170 nM. For the same compound, the result in data set [8] and in data set [9] was inactive.

As for `COc1ccc(NC(=O)C(=O)c2c[nH]c3ccccc23)cc1`, in the data set on SMB [2], the Activity is 6.7%. In addition, in data set [3], the EC50 was 11 nM. Moreover, the result in data set [8] and in [9] was inactive.

For `O=C(Nc1cccnc1)C(=O)c1c[nH]c2ccccc12`, the Remaining PrP-Sc level in the data set on SMB [4] came out at 8%. Moreover, in [3], the half-maximal effective concentration (EC50) came to 1660 nM.

In the case of `COc1cc(/C=C/C(=O)CC(=O)/C=C/c2ccc(O)c(OC)c2)ccc1O` [CURCUMIN], the EC50 in data set [3] stood at 950 nM; in data set [11] it was 10 nM.

`COc1cccc(NC(=O)C(=O)c2c[nH]c3ccccc23)c1`: the Remaining PrP-Sc level in the data set with SMB [4] turned out to be 17.5%. Moreover, in [3], the concentration for a half-maximal effect (EC50) is 230 nM. For the same compound, the outcome in data set [8] and in data set [9] was inactive.

Turning to `O=C(Nc1cccc(-c2cnco2)c1)C(=O)c1c[nH]c2ccccc12`, the Remaining PrP-Sc level in the data set on SMB [4] was determined as 16.8%. The EC50 in [3] is 530 nM.

Take `O=C(Nc1ccc(N2CCCCC2)cc1)C(=O)c1c[nH]c2ccccc12`: the Activity result was “Dose-dependent effect” in the data set on SMB [1] and 6.5% with SMB [2]. Further, in data set [3], the EC50 stood at 72 nM.

For `CC(C)NC(=O)C(=O)c1c[nH]c2ccccc12`, the Remaining PrP-Sc level in the data set with SMB [10] was determined as 74.9%. The Activity result in data set [5] and in data set [12] was “Toxic” in each case.

Take `Cn1cc(C(=O)C(=O)Nc2cnc3ccccc3c2)c2ccccc21`: in the data set on SMB [10], the Remaining PrP-Sc level is 102%. Further, in data set [5], the Activity result was “Toxic”.

Consider `COc1cc(NC(=O)C(=O)c2cn(C)c3ccccc23)ncn1`, for which the Remaining PrP-Sc level in the data set on SMB [4] worked out at 86.4%.

For `Cc1[nH]c2ccccc2c1C(=O)C(=O)Nc1cnc2ccccc2c1`, in the data set with SMB [10], the Remaining PrP-Sc level was found to be 87.6%. For the same compound, the Activity result in data set [5] is “Toxic”.

As for `Cc1[nH]c2ccccc2c1C(=O)C(=O)Nc1ccccc1`, in the data set with SMB [4], the Remaining PrP-Sc level came out at 41.6%.

Regarding `O=C(Nc1cccc(CO)c1)C(=O)c1c[nH]c2ccccc12`, in the data set with SMB [4], the Remaining PrP-Sc level is 17.6%. In [3], the EC50 was 14800 nM.

Regarding `Cn1cc(C(=O)C(=O)NCc2ccccc2)c2ccccc21`, the Remaining PrP-Sc level with SMB [4] worked out at 148%.

For the compound `Cc1csc(NC(=O)C(=O)c2c[nH]c3ccccc23)n1`, in the data set with SMB [4], the Remaining PrP-Sc level is 105%.
